Bioassay records (PubChem)
Mdm2 MdmX PPI = disrupts the human Mdm2-MdmX interaction. O15151+Q00987. SaOS-2 split-luciferase Mdm2/MdmX complementation, luminescence. inhibition, % at 8 µM. actives 3% (n = 330,000);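 active = inhibition of at least 50% at 8 µM in the primary screen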
697 NFkB inh = lowers PMA/ionomycin-induced NF-kB signal in 697 B cells; 697 B-cell NF-kB luciferase reporter, 16 h; inhibition, % at 4 µM; actives 0.33% (n = 330,000); AID 435022; in the data active = inhibition above about 35%
Jurkat NFkB inh = inhibitors of the PMA/ionomycin-induced NF-kB reporter in Jurkat cells; PMA/ionomycin-induced NF-kB luciferase reporter, luminescence; inhibition, % at 4 µM; actives 0.53% (n = 330,000); AID 435003; in the data active = inhibition above about 50%
IMP-1 inhibitor = inhibitors of Pseudomonas aeruginosa IMP-1 metallo-beta-lactamase; purified IMP-1, nitrocefin hydrolysis, epi-absorbance fluorescence; inhibition, % at 5.6 µM; actives 0.45% (n = 290,000); AID 1556;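 active = inhibition above the mean plus 3 SD of all compounds in the same screening run, cut at about 4.5% in these data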;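 also: 0% = IMP-1 with DMSO and 100% = DMSO wells lacking enzyme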
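System: Purified recombinant IMP-1 metallo-beta-lactamase enzyme | Measured by: Fluorescence quenching readout, ex 480/em 530 nm | Replication: Singlicate | Incubation: 15 min preincubation plus 25 min reaction at 25 °C | Evaluation: Percent inhibition from optical density relative to buffer-blank wells | Benchmarks: DMSO with and without IMP-1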
aSyn UTR inh = 5' untranslated region of α-synuclein, MLPCN primary screen. actives 0.82% (n = 300,000). inhibition, % (tested at 7.5 µM). alpha-synuclein 5'UTR reporter, inhibitor activity; in the data active = inhibition above about 60%;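 also: H4 neuroglioblastoma cells stably carrying SNCA 5'UTR luciferase fusion; 0% = DMSO wells and 100% = positive control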
VIM-2 inh = inhibitors of Pseudomonas aeruginosa VIM-2 metallo-beta-lactamase | purified VIM-2, nitrocefin hydrolysis, epi-absorbance fluorescence | inhibition, % at 5.6 µM | actives 0.89% (n = 290,000) | AID 1527;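 active = inhibition above the mean of all tested compounds plus 3 SD, cutoff set per screening run, cut at about 7.5% in these data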;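 also: red hydrolysis product quenches plate fluorescence so inhibitors raise well fluorescence; 0% = enzyme with DMSO and 100% = DMSO without enzyme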
Jurkat NFkB conf = inhibitors of the PMA/ionomycin-induced NF-kB reporter in Jurkat cells, retest; Jurkat NF-kB luciferase, 16 h; inhibition, % at 4 µM; shares compounds with Jurkat NFkB inh; AID 435020; actives 27% (n = 2,700);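 active = inhibition reaching about 45% at 4 µM in either replicate, limit read from the data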;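 also: plate controls were PMA/ionomycin stimulated DMSO wells for no effect and unstimulated DMSO wells for full effect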
697 NFkB conf = inhibitors of the PMA/ionomycin-induced NF-kB reporter in 697 B cells, retest; actives 35% (n = 2,000); 697 B-cell NF-kB luciferase, 16 h; shares compounds with 697 NFkB inh; inhibition, % at 4 µM; in the data active = inhibition mostly above about 28%, no sharp cut-off; inactive = mostly below about 22%
Mdm2-MdmX conf = human Mdm2/MdmX binding inhibition, confirmed. luminescent assay. actives 55% (n = 10,000). AID 489028. shares compounds with Mdm2 MdmX PPI. inhibition, % at 8 µM; in the data active = inhibition above about 40%
Full FLuc ctr = inhibits full-length luciferase, flagging false Mdm2/MdmX hits; actives 77% (n = 6,200); inhibition, % at 8 µM; shares compounds with Mdm2 MdmX PPI; SaOS-2 full-length luciferase counterscreen, luminescence;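 active = mean inhibition at 8 µM reaching about 37%, which flags the compound as non-specific, limit read from the data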;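 also: p53-null SaOS-2 cells with luciferase driven by a doxycycline-inducible promoter; compound on cells about two nights before reading with doxycycline added after day one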
Numbers without * were called inactive; · = no result shown. A selection: hits, their analogues and other compounds. The true share with any hit is near 4.7%.

SMILES	Mdm2 MdmX PPI	697 NFkB inh	Jurkat NFkB inh	IMP-1 inhibitor	aSyn UTR inh	VIM-2 inh	Jurkat NFkB conf	Mdm2-MdmX conf	Full FLuc ctr	others
Cc1ccc(-c2nc3sc4c(c3c(=O)n2N)CCCC4)cc1	-314	-192	-188	-6	-107	-1	-122	·	·
Cc1ccc(C)c(CSc2nc3[nH]ncc3c(=O)[nH]2)c1	56*	-30	66*	0	24	-2	46	68*	48*
Cc1cnc(NC(=O)C2CC(=O)N(c3cccc(Cl)c3)C2)s1 (configuration not stated)	93*	0	75*	-4	17	-5	72*	89*	82*
CCc1cc2c(=O)c(-c3ccc4c(c3)OCCO4)coc2cc1OC(=O)c1ccco1	-111	-360	-223	-2	-31	-4	-129	·	·	697 NFkB conf=-407
COc1ccc(C[C@H](N)C(=O)N[C@H]2[C@@H](O)[C@H](n3cnc4c(N(C)C)ncnc43)O[C@@H]2CO)cc1	96*	-5	100*	·	·	·	88*	99*	54*
CC1=C([N+](=O)[O-])C(c2ccccc2)C2=C(N1)c1ccccc1C2=O (configuration not stated)	56*	17	61*	-2	113*	-1	47*	63*	79*
COc1ccc(-c2ccc3ccccc3n2)cc1	-146	-307	-180	-1	-49	-2	-122	·	·	697 NFkB conf=-286
COc1cccc(N=Nc2ccc(O)c3ncccc23)c1	82*	-79	70*	-9	44	-9	15	92*	21
N#CC(c1cccc(Cl)c1)c1ccc2c(C(F)(F)F)cc(C(F)(F)F)nc2n1 (configuration not stated)	98*	66*	58*	-2	97*	-2	59*	94*	57*	697 NFkB conf=33*
COc1cccc(N=Nc2ccc3cccnc3c2O)c1	91*	-124	95*	-5	16	-5	20	90*	23
COc1ccc(CS(=O)(=O)/C(Cl)=C(/Cl)C(=O)Nc2ccc(OC)nc2)cc1	94*	-156	81*	-6	-24	-5	85*	97*	51*
NC(=O)c1ccccc1OCC(=O)Nc1ccc(Cl)c(Cl)c1	-239	-372	-187	-2	-42	-1	-121	·	·	697 NFkB conf=-389
Cc1ccc(C(=O)Nc2cccc(NC(=O)c3ccc(C)o3)n2)o1	3	-27	-9	0	-4	-1	·	·	·
COc1ccccc1NC(=O)c1oc2ccccc2c1NC(=O)c1cc(OC)c(OC)c(OC)c1	70*	-20	64*	-1	39	-4	13	62*	54*
N#CC1=C(N)Oc2c(ccc3cccnc23)C1c1ccccc1 (configuration not stated)	75*	-5	66*	-3	29	1	32	58*	54*
O=C(NC1CCCCC1)c1ccc(-c2ccccc2[N+](=O)[O-])o1	-183	-175	-152	-2	-83	-3	-105	·	·
CC1=NNC(=O)/C1=C\c1cn(-c2ccccc2)nc1-c1ccc(Cl)cc1	100*	37*	95*	-3	98*	-8	46*	47*	3	697 NFkB conf=13
COc1ccc(/C=N/Nc2cc(C)nc3ccc(OC)cc23)c(OC)c1	100*	-8	77*	1	117*	5	44	99*	51*
Cc1ccc(-c2cn(-c3ccccc3)c(=S)[nH]2)cc1C	-118	-286	-152	1	-94	-3	-29	·	·	697 NFkB conf=-327
CCOC(=O)COc1cccc2c(=O)n(CC(=O)NCc3ccc(F)cc3)ccc12	59*	-14	72*	-3	75*	-4	53*	61*	83*
CCCCc1nnc(NC(=O)c2cccc(S(=O)(=O)N3CCN(C)CC3)c2)s1	22	-21	7	-3	-15	-2	·	·	·
Cn1cc(C(=O)N/N=C/c2c(O)ccc3ccccc23)ccc1=O	79*	14	59*	0	96*	-2	76*	72*	27
COc1ccc(C(=O)/C=C/Nc2cccc(O)c2)cc1	-193	-60	-179	-2	-94	-1	-69	·	·
CCc1ccc(-c2cc(C)no2)cc1S(=O)(=O)N1CCN(c2ccccc2)CC1	60*	-65	53*	-1	-73	-1	7	43*	47*
CCOC(=O)CSC1=C(C#N)C(c2ccc(C)s2)CC(=O)N1 (configuration not stated)	61*	5	57*	-2	41	-2	49*	62*	67*
SMILES	Mdm2 MdmX PPI	697 NFkB inh	Jurkat NFkB inh	IMP-1 inhibitor	aSyn UTR inh	VIM-2 inh	Jurkat NFkB conf	Mdm2-MdmX conf	Full FLuc ctr	others
COc1ccc2[nH]c3c(c2c1)CCn1c-3nc2ccccc2c1=O	-130	-488	-181	-4	·	-1	-127	·	·	697 NFkB conf=-318
C=C(C)COc1ccc(-c2n[nH]c(C)c2-c2ccc(Br)cc2)c(O)c1	86*	-19	50*	-3	19	-1	26	56*	51*
O=C(N/N=C\c1c(O)ccc2ccccc12)c1cncc(Br)c1	83*	-8	52*	-2	62*	-1	79*	76*	27
N#CC1(c2ccc(NC(=O)c3ccccc3F)cc2)CCCC1	-266	-281	-210	-3	-49	-2	-166	·	·	697 NFkB conf=-214
Cc1ccc(C(=O)O/N=C(\N)c2ccccn2)c(C)c1	99*	-12	76*	-2	106*	-3	92*	98*	51*
COc1ccc(C(=O)/C(C#N)=N/Nc2ccc([N+](=O)[O-])cc2)cc1	90*	53*	60*	-2	102*	-1	59*	92*	51*	697 NFkB conf=11
COC(=O)c1ccc(NC(=O)C(=O)c2cccn2C)cc1	-186	-122	-170	-3	-109	-5	-105	·	·
COc1ccc(/C=C(\C#N)C(=O)OCC(=O)N2CC(C)OC(C)C2)cc1 (configuration not stated)	10	22	2	-2	9	-2	·	·	·
CCC(=O)Nc1ccc2c(c1)N(C(C)=O)c1ccccc1CC2	24	8	23	-3	-3	-2	·	·	·
Cc1csc2nc(COC(=O)c3ccc(Cl)c([N+](=O)[O-])c3)cc(=O)n12	89*	24	53*	·	·	·	26	8	·
CN=c1scc(-c2cccs2)n1/N=C/c1ccccc1O	95*	-15	77*	0	103*	-2	82*	96*	13
Cc1cc(NC(=O)CSc2nnc3c(C)cc4c(C)ccc(C)c4n23)no1	66*	-34	59*	-2	-15	1	20	63*	58*
C=C(C)COc1ccc(-c2[nH]ncc2-c2ccc(Br)cc2)c(O)c1	60*	-22	59*	-3	91*	-3	8	62*	44*
